From ChEMBL document CHEMBL1127344, “Tridentate ligands containing the SNS donor atom set as a novel backbone for the development of technetium brain-imaging agents” (J Med Chem, 1994)

Columns and labels:
[1] = species on record: Rattus norvegicus; assay: Tested for biodistribution of compound at 30 min in rat muscle; type: ADME, organism-based, Muscle tissue; details: in vivo, 0.5 h
[2] = species on record: Mus musculus; assay: Tested for biodistribution of compound at 60 min in mice heart; type: ADME, organism-based; details: in vivo, 1 h
Outline: (§1)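 Male Swiss albino mice, at least five per group, received HPLC-purified 99mTc complex by tail vein. The complex was reconstituted in 50% methanol (0.1 mL, 2-3 μCi). Mice were killed by cardiectomy under light ether at 1-60 min pi. Organs were weighed and γ-counted against a 1% injected-dose standard to give % dose/organ. Blood and muscle were taken as 7% and 43% of body weight.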

[3] = species on record: Rattus norvegicus; assay: Tested for biodistribution of compound at 60 min in rat spleen; type: ADME, organism-based; details: in vivo, 1 h
[4] = species on record: Rattus norvegicus; assay: Tested for biodistribution of compound at 10 min in rat kidney; type: ADME, organism-based; details: in vivo
Outline: (§2)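 Wistar rats under ether anesthesia were dosed through the femoral vein with 0.1 mL of 99mTc complex (3-6 μCi) and dissected 5-60 min pi. Tissue radioactivity was γ-counted against a 1% injected-dose standard and expressed as % dose/organ. Blood and muscle were calculated from sample weight assuming 7% and 43% of body weight.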

[5] = species on record: Rattus norvegicus; assay: Tested for biodistribution of compound at 10 min in rat s. intestine; type: ADME, organism-based; details: in vivo; outline: as §2
[6] = species on record: Mus musculus; assay: Tested for biodistribution of compound at 5 min in mice kidney; type: ADME, organism-based; details: in vivo; outline: as §1
[7] = species on record: Mus musculus; assay: Tested for biodistribution of compound at 1 min in mice heart; type: ADME, organism-based; details: in vivo
Outline: (§3)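 Male Swiss albino mice, at least five per group, received 0.1 mL (2-3 μCi) of HPLC-purified 99mTc complex reconstituted in 50% methanol by tail vein. They were killed by cardiectomy under light ether anesthesia at set times (1-60 min pi). Organs were weighed and γ-counted against a 1% injected-dose standard to give % dose/organ. Blood and muscle were taken as 7% and 43% of body weight.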

[8] = species on record: Mus musculus; assay: Tested for biodistribution of compound at 5 min in mice blood; type: ADME, organism-based; details: in vivo; outline: as §1
[9] = species on record: Mus musculus; assay: Tested for biodistribution of compound at 10 min in mice heart; type: ADME, organism-based; details: in vivo; outline: as §3
[10] = species on record: Mus musculus; assay: Tested for biodistribution of compound at 1 min in mice blood; type: ADME, organism-based; details: in vivo; outline: as §3
[11] = species on record: Rattus norvegicus; assay: Tested for biodistribution of compound at 60 min in rat liver; type: ADME, organism-based; details: in vivo, 1 h
[12] = species on record: Rattus norvegicus; assay: Tested for biodistribution of compound at 5 min in rat spleen; type: ADME, organism-based; details: in vivo
[13] = species on record: Mus musculus; assay: Tested for biodistribution of compound at 60 min in mice spleen; type: ADME, organism-based; details: in vivo, 1 h; outline: as §1
[14] = species on record: Mus musculus; assay: Tested for biodistribution of compound at 1 min in mice lungs; type: ADME, organism-based, Lung; details: in vivo; outline: as §3
[15] = species on record: Mus musculus; assay: Tested for biodistribution of compound at 60 min in mice stomach; type: ADME, organism-based; details: in vivo, 1 h; outline: as §1
[16] = species on record: Rattus norvegicus; assay: Tested for biodistribution of compound at 30 min in rat brain; type: ADME, organism-based; details: in vivo, 0.5 h; outline: as §2
[17] = species on record: Mus musculus; assay: Tested for biodistribution of compound at 10 min in mice stomach; type: ADME, organism-based; details: in vivo; outline: as §3
[18] = species on record: Mus musculus; assay: Tested for biodistribution of compound at 1 min in mice muscle; type: ADME, organism-based, Muscle tissue; details: in vivo; outline: as §3
[19] = species on record: Mus musculus; assay: Tested for biodistribution of compound at 60 min in mice muscle; type: ADME, organism-based, Muscle tissue; details: in vivo, 1 h; outline: as §1
[20] = species on record: Mus musculus; assay: Tested for biodistribution of compound at 30 min in mice liver; type: ADME, organism-based; details: in vivo, 0.5 h; outline: as §3
[21] = species on record: Rattus norvegicus; assay: Tested for biodistribution of compound at 60 min in rat blood; type: ADME, organism-based; details: in vivo, 1 h
[22] = species on record: Rattus norvegicus; assay: Tested for biodistribution of compound at 30 min in rat lungs; type: ADME, organism-based, Lung; details: in vivo, 0.5 h
[23] = species on record: Rattus norvegicus; assay: Tested for biodistribution of compound at 10 min in rat brain; type: ADME, organism-based; details: in vivo; outline: as §2
[24] = species on record: Rattus norvegicus; assay: Tested for biodistribution of compound at 60 min in rat muscle; type: ADME, organism-based, Muscle tissue; details: in vivo, 1 h
[25] = species on record: Mus musculus; assay: Tested for biodistribution of compound at 5 min in mice heart; type: ADME, organism-based; details: in vivo; outline: as §1
[26] = species on record: Mus musculus; assay: Tested for biodistribution of compound at 30 min in mice spleen; type: ADME, organism-based; details: in vivo, 0.5 h; outline: as §3
[27] = species on record: Mus musculus; assay: Tested for biodistribution of compound at 60 min in mice lungs; type: ADME, organism-based, Lung; details: in vivo, 1 h; outline: as §1
[28] = species on record: Rattus norvegicus; assay: Tested for biodistribution of compound at 60 min in rat l intestine; type: ADME, organism-based; details: in vivo, 1 h
[29] = species on record: Rattus norvegicus; assay: Tested for biodistribution of compound at 5 min in rat kidney; type: ADME, organism-based; details: in vivo
[30] = species on record: Mus musculus; assay: Tested for biodistribution of compound at 5 min in mice brain; type: ADME, organism-based; details: in vivo; outline: as §1
[31] = species on record: Rattus norvegicus; assay: Tested for biodistribution of compound at 5 min in rat l intestine; type: ADME, organism-based; details: in vivo
[32] = species on record: Rattus norvegicus; assay: Tested for biodistribution of compound at 5 min in rat blood; type: ADME, organism-based; details: in vivo
[33] = species on record: Mus musculus; assay: Tested for biodistribution of compound at 5 min in mice liver; type: ADME, organism-based; details: in vivo; outline: as §1
[34] = species on record: Rattus norvegicus; assay: Tested for biodistribution of compound at 5 min in rat s. intestine; type: ADME, organism-based; details: in vivo

Work on “[4-methoxythio)phenolato][N,N-bis(2-mercaptoethyl)-N',N'-diethylethylenediamine] oxotechnetium” yielded a Dose/organ [1] of 16.52%, a Dose/organ [2] of 0.12% and a Dose/organ [3] of 0.46%. It also gave a Dose/organ [4] of 4.26%, a Dose/organ [5] of 6.34% and a Dose/organ [6] of 3.14%. It also gave a Dose/organ [7] of 3.6%, a Dose/organ [8] of 2.02% and a Dose/organ [9] of 0.46%. For the same substance, the Dose/organ [10] was 5.24%, the Dose/organ [11] was 35.74% and the Dose/organ [12] was 0.58%. It also gave a Dose/organ [13] of 0.21%, a Dose/organ [14] of 27.19% and a Dose/organ [15] of 2.34%. The Dose/organ [16] was 0.53%, the Dose/organ [17] was 1.2% and the Dose/organ [18] was 17.26%. It also gave a Dose/organ [19] of 6.86%, a Dose/organ [20] of 25.58% and a Dose/organ [21] of 4.8%. It also gave a Dose/organ [22] of 2.08%, a Dose/organ [23] of 1.16% and a Dose/organ [24] of 10.6%. It also gave a Dose/organ [25] of 0.74%, a Dose/organ [26] of 0.38% and a Dose/organ [27] of 1.79%. The Dose/organ [28] was 1.05%, the Dose/organ [29] was 3.22% and the Dose/organ [30] was 3.01%. It also gave a Dose/organ [31] of 2.64%, a Dose/organ [32] of 18.89% and a Dose/organ [33] of 10.73%. It also gave a Dose/organ [34] of 5.96%.
